A short description of data set [1]: Half life in RPMI media at 10 uM by HPLC analysis. The format is physicochemical. The method, boiled down:
(§1)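 Compound added from DMSO stock to pre-heated RPMI 1640 (1.8 mL) plus 0.2 mL human AB male serum or FBS, or to 2 mL RPMI alone, at final 1 or 10 μM. Samples analysed by HPLC at pH 9.5 (formic acid/ammonia in acetonitrile/water), with conversion taken from the substrate/internal standard peak ratio. Run in triplicate; half-lives ± SD.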

A short description of data set [2]: Half life in RPMI media at 10 uM by HPLC analysis in presence of fetal bovine serum. The format is ADME. Conditions: cattle. Summed up: as §1
Data set [3] can be described thus: Half life in RPMI media at 10 uM by HPLC analysis in presence of human blood serum. The format is ADME. Summed up: as §1
The nature of data set [4]: Half life in RPMI media at 1 uM by HPLC analysis in presence of human blood serum. The format is ADME. Summed up: as §1
Data set [5] can be described thus: Selectivity ratio of IC50 for MEF to IC50 for human HeLa cells. The format is cell-based. Conditions: mouse (MEF) and human (HeLa cells), read-out: Ratio IC50.
Data set [6] is described as follows: Binding affinity to eIF4A1/2 in rabbit reticulocyte lysate assessed as inhibition of cap-dependent translation after 1.5 hrs by dual luciferase reporter gene assay. The arrangement: species or system Oryctolagus cuniculus. Summed up:
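Capped bicistronic reporter mRNA: cap-dependent firefly luciferase first cistron, HCV IRES-driven Renilla second cistron. Transcribed in vitro with SP6 from the BamHI-linearised plasmid. 200 ng RNA translated in rabbit reticulocyte lysate with 70 mM KCl, 2 mM DTT, RNasin and compound in DMSO (5% v/v final), 30 °C for 1.5 h. Dual luciferase readout. Duplicates, 4 independent assays, mean IC50 by curve fit.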
On the technique in general: Reporter assays use an easily measured gene product as a stand-in for the process of interest.

Data set [7] is described as follows: Antiproliferative activity against human Jurkat T cells after 72 hrs by MTT assay. The format is functional, cell-based. The method, boiled down:
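HeLa and SK-MEL2 grown in DMEM, Jurkat in RPMI 1640, each with 10% FBS and penicillin-streptomycin, at 37 °C and 5% CO2. Adherent cells seeded at 2000/well and left to recover overnight; Jurkat seeded at 5000/well with no recovery. Compound added in DMSO (0.1% final), then 72 h incubation and MTT readout.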
(In general: Formazan colour is commonly taken as a measure of viable cells.)

Another data set concerns HaCaT. The data set is described as follows: Antiproliferative activity against human HaCaT cells assessed as DNA synthesis level after 24 hrs by thymidine incorporation assay. The format is functional, cell-based. Summed up:
(§2)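 Cells kept at 37 °C, 5% CO2 with penicillin-streptomycin and 10% FBS. Adherent lines seeded at 2000 cells/well and left to recover overnight; Jurkat seeded at 5000 cells/well with no recovery period. Compound added in DMSO (0.1% final, vehicle-only control) at 0.001–100 nM over 10 wells. DNA synthesis read out after 24 h. Mean IC50 from at least 3 independent assays.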

The test system of a further data set is RKO. Description: Antiproliferative activity against human RKO cells assessed as DNA synthesis level after 24 hrs by thymidine incorporation assay. The format is functional, cell-based. The method, boiled down:
as §2

For data set [8], the target named is T1, DNA polymerase subunit gamma-1 (Homo sapiens, UniProt P54098).
T1 sequence (P54098 whole entry): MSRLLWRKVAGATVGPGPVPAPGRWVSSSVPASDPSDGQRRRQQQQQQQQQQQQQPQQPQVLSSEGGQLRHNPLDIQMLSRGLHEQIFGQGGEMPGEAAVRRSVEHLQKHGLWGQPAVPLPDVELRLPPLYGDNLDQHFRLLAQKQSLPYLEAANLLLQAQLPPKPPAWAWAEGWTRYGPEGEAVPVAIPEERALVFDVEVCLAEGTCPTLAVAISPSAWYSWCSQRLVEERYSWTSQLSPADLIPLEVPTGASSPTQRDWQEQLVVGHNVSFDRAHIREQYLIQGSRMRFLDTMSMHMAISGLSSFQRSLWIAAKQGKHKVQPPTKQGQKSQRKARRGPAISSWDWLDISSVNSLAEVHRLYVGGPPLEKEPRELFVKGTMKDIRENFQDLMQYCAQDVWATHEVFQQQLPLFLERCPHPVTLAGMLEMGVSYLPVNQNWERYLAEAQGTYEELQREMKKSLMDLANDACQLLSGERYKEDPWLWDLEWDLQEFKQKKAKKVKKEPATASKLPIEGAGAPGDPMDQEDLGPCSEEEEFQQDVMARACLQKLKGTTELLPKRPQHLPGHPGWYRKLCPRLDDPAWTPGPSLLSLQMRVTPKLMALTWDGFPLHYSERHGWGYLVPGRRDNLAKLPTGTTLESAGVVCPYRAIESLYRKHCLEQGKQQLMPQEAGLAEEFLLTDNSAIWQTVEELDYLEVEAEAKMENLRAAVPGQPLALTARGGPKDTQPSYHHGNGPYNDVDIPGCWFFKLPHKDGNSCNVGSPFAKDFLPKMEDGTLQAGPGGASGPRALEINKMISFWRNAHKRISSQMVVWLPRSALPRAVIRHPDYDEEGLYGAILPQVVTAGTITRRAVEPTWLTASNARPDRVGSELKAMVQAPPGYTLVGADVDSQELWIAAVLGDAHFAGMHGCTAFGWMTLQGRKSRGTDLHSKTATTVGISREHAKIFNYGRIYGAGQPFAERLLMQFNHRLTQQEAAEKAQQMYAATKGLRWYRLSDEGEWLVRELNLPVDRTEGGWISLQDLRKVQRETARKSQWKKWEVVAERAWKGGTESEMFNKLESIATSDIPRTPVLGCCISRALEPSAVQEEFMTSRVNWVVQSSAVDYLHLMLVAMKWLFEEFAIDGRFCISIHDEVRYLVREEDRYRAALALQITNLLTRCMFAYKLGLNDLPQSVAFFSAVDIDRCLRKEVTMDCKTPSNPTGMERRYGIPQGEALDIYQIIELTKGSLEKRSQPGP
The data set is described as follows: Inhibition of DNA polymerase-gamma (unknown origin) assessed as incorporation of Br(d)UTP by colorimetric analysis.

From ChEMBL document CHEMBL3124904, “Second-generation derivatives of the eukaryotic translation initiation inhibitor pateamine A targeting eIF4A as potential anticancer agents” (Bioorg Med Chem, 2014) come the findings set out here.

`CC(/C=C/C(C)=C/[C@@H]1Cc2nc(cs2)CCCCC(=O)O[C@@H](C)C/C(C)=C/C=C\C(=O)O1)=C\CN(C)C`: the t1/2 in [1] came to 3.25 h; in data set [2], 12.5 h; in [3], 13 h; in data set [4], 24 h. Further, in data set [5], the selectivity ratio turned out to be 5. In addition, the IC50 (in general, the midpoint of a concentration-inhibition curve) in data set [6] is 21.5 nM; in [7] it was 11 nM; with HaCaT it was 0.9 nM; in the data set with RKO, 1.2 nM; in [8], 3000 nM.
